Laboratory results from ChEMBL document CHEMBL3632461 (J Med Chem, 2015).
Calls of active or inactive are those of the source. No cut-off for these calls is given here.

What was measured:
[1] = Retention time of the compound in sodium phosphate buffer at 10 uM after 60 mins by LC-MS/MS analysis in presence of H2O2; format: physicochemical; settings: 1 h
[2] = molecular target: T1, Myeloperoxidase (Homo sapiens) (UniProt P05164); settings: 24 uM
T1 sequence (whole entry): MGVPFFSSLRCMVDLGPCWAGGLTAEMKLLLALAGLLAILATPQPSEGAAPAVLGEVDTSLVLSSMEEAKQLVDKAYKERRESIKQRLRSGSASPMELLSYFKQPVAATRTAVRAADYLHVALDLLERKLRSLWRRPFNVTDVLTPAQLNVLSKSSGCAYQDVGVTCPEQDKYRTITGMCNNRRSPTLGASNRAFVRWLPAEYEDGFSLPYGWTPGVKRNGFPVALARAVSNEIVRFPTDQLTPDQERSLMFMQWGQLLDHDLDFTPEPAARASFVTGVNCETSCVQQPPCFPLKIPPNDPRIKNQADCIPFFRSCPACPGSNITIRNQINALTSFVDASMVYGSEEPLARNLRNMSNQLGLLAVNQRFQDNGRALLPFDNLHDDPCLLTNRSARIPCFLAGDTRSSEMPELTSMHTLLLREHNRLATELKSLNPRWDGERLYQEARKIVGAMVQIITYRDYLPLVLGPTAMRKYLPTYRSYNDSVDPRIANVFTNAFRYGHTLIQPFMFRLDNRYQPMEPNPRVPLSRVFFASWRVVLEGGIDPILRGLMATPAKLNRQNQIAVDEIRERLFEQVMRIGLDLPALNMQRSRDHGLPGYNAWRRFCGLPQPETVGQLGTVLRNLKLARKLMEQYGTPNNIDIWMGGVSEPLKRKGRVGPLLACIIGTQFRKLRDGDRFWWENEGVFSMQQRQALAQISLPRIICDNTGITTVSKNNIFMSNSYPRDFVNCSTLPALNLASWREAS

[3] = molecular target: T1, Myeloperoxidase (Homo sapiens); settings: 24 uM; remark: listed apart in the source
[4] = molecular target: T2, Myeloperoxidase (Homo sapiens, UniProt P05164); experiment: Irreversible inhibition of MPO in LPS-stimulated human whole blood after 4 hrs by Amplex Red/H2O2-based fluorescence plate reader analysis
T2 sequence (P05164 whole entry): T1 sequence (whole entry)
Outline: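 Heparinized whole blood from healthy human volunteers, stimulated with bacterial LPS and incubated with compound for 4 h. MPO captured on anti-MPO antibody plates and washed; residual activity measured with Amplex Red and H₂O₂. IC₅₀ reported as geometric mean [90% CI].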

[5] = molecular target: T2, Myeloperoxidase; experiment: Inhibition of peroxidase activity of MPO isolated from human polynuclear leukocytes using Amplex Red as substrate assessed as formation of resorufin after 300 secs by spectrophotometric analysis
[6] = molecular target: T1, Myeloperoxidase (Homo sapiens); settings: 0.47 to 30 uM
[7] = Elimination half life in Beagle dog at 1 mg/kg, iv and 3 or 5 mg/kg, po; format: ADME, organism-based, Canis lupus familiaris; settings: in vivo, read-out: beta t1/2 (converted)
Outline: (§1)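 Male CD-1 mice (25−35 g), cannulated Wistar-Han rats (250 g), beagle dogs (12 kg) and cynomolgus monkeys (7 kg), fasted overnight and fed 1.0 or 2.0 h after dosing. iv 1 mg/kg in saline or 12% sulfobutyl ether β-cyclodextrin; po 3 or 5 mg/kg in 0.5% methylcellulose. Parameters calculated from plasma concentration−time data; mean ± SD for n = 3, individual values for n = 2.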

[8] = Tmax in Wistar rat at 3 or 5 mg/kg, po; format: ADME, organism-based; settings: in vivo
Outline: (§2)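 Male animals (CD-1 mice 25−35 g, cannulated Wistar-Han rats 250 g, beagle dogs 12 kg, cynomolgus monkeys 7 kg), fasted overnight and fed 1.0 or 2.0 h after dosing, water ad libitum. Oral dose 3 or 5 mg/kg in 0.5% methylcellulose. Parameters calculated from plasma concentration−time data; mean ± SD for n = 3, individual values for n = 2.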

[9] = Oral bioavailability in Wistar rat at 3 or 5 mg/kg; format: ADME, organism-based; settings: in vivo
Outline: (§3)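 Male CD-1 mice, Wistar-Han rats, beagle dogs and cynomolgus monkeys, fasted overnight and fed after dosing. Given po at 3 or 5 mg/kg in 0.5% methylcellulose, with an iv reference dose of 1 mg/kg. Bioavailability derived from plasma concentration−time data; mean ± SD (n = 3) or individual values (n = 2).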

[10] = Volume of distribution at steady state in Beagle dog at 1 mg/kg, iv and 3 or 5 mg/kg, po; format: ADME, organism-based, Canis lupus familiaris; settings: in vivo, read-out: Vdss
Outline: (§4)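 Male mice, rats, dogs and cynomolgus monkeys, fasted overnight, fed after dosing. Intravenous dose 1 mg/kg in saline or 12% sulfobutyl ether β-cyclodextrin; oral arm 3 or 5 mg/kg in 0.5% methylcellulose. Steady-state volume derived from plasma concentration−time data; mean ± SD for n = 3, individual values for n = 2.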

[11] = Fraction unbound in human plasma by equilibrium dialysis method; format: ADME, cell-free
Outline: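 Fraction unbound in human plasma measured by equilibrium dialysis; mean of three individual determinations.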

[12] = molecular target: T1, Myeloperoxidase (Homo sapiens); experiment: Inhibition of peroxidase activity of MPO isolated from human polynuclear leukocytes using Amplex Red as substrate assessed as formation of resorufin by measuring ratio of Kinact to Ki measured every 20 secs by spectrophotometric analysis
Outline: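 Enzyme purified from human polynuclear leukocytes. Buffer: 50 mM sodium phosphate pH 7.4, 150 mM NaCl, 1 mM DTPA, 2 μM H2O2, 30 μM Amplex Red, inhibitor or DMSO. Resorufin fluorescence (ex 530/em 580) read every 20 s at room temperature. Progress curves fitted for kobs at each concentration. kinact/KI derived from the kobs versus [I] fit or slope. Geometric mean of at least two experiments.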

[13] = Apparent permeability across RRCK cells; format: ADME, cell-based, Canis lupus familiaris, MDCKII-LE; settings: dog, MDCK
Outline: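 Passive permeability measured in Ralph−Russ canine kidney (RRCK) cells, a low-transporter line isolated from Madin−Darby canine kidney cells; reported as P_app (10⁻⁶ cm/s).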

[14] = system: Liver microsome; experiment: Intrinsic apparent clearance in human liver microsomes; format: ADME
Outline: (§5)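 Stability incubations in NADPH-supplemented human liver microsomes or cryopreserved human hepatocytes. Total apparent intrinsic clearance scaled from the in vitro half-life; microsomes reported per mg protein, hepatocytes per 10⁶ cells.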

[15] = Plasma clearance in Beagle dog at 1 mg/kg, iv and 3 or 5 mg/kg, po; format: ADME, organism-based, Canis lupus familiaris; outline: as §1
[16] = Plasma clearance in Wistar rat at 1 mg/kg, iv and 3 or 5 mg/kg, po; format: ADME, organism-based; outline: as §1
[17] = Volume of distribution at steady state in Wistar rat at 1 mg/kg, iv and 3 or 5 mg/kg, po; format: ADME, organism-based; settings: in vivo, read-out: Vdss; outline: as §4
[18] = system: Hepatocyte; experiment: Intrinsic apparent clearance in human hepatocytes assessed per 10^6 cells; format: ADME, cell-based; outline: as §5
[19] = Oral bioavailability in Beagle dog at 3 or 5 mg/kg; format: ADME, organism-based, Canis lupus familiaris; settings: in vivo; outline: as §3
[20] = Elimination half life in Wistar rat at 1 mg/kg, iv and 3 or 5 mg/kg, po; format: ADME, organism-based; settings: in vivo, read-out: beta t1/2 (converted); outline: as §1
[21] = Lipophilicity, log D of the compound at pH 7.4 by shake-flask method; format: physicochemical; settings: buffer
[22] = molecular target: T3, Thyroid peroxidase (Homo sapiens) (UniProt P07202); experiment: Inhibition of TPO (unknown origin) using Amplex Red as substrate assessed as formation of resorufin by measuring ratio of Kinact to Ki measured every 20 secs by spectrophotometric analysis
T3 sequence (whole entry): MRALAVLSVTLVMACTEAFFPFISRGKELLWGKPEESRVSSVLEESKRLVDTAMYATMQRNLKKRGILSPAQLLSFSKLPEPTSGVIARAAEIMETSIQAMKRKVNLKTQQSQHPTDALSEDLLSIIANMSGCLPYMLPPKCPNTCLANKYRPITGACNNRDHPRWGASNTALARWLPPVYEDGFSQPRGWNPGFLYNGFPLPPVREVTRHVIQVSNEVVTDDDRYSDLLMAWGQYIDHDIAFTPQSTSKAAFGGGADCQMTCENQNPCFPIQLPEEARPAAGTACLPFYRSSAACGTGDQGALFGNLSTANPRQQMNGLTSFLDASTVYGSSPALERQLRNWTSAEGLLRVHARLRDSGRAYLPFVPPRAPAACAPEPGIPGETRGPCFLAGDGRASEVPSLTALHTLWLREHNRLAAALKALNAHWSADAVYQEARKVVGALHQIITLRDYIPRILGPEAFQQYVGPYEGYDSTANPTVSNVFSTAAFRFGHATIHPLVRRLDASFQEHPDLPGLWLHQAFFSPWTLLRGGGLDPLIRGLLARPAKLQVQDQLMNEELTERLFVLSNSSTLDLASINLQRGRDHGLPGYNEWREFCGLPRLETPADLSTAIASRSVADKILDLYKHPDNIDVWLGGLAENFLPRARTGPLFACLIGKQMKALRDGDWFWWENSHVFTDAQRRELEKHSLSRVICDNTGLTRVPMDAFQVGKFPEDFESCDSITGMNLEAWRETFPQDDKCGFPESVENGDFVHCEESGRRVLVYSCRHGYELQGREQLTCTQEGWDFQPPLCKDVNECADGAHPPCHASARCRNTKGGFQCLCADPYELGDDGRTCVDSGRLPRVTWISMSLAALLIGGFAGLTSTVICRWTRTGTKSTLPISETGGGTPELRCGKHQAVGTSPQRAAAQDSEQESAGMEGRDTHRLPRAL
Outline: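 Amplex Red oxidation to resorufin in 50 mM sodium phosphate pH 7.4, 150 mM NaCl, 1 mM DTPA, 2 μM H2O2, 30 μM Amplex Red, 2% DMSO. Reaction started by adding TPO. Background rate measured with bovine catalase added and subtracted. Fluorescence (ex 530/em 580) read every 20 s at room temperature. kinact/KI taken from initial rates over the first 300 s. Geometric mean of at least two experiments.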

[23] = Tmax in Beagle dog at 3 or 5 mg/kg, po; format: ADME, organism-based, Canis lupus familiaris; settings: in vivo; outline: as §2
[24] = Drug level in sodium phosphate buffer treated with 10 uM PTU after 60 mins by LC-MS/MS analysis in presence of human MPO/H2O2/Cl-; format: physicochemical; settings: 1 h
[25] = molecular target: T1, Myeloperoxidase (Homo sapiens); experiment: (§6) Inhibition of peroxidase activity of MPO isolated from human polynuclear leukocytes using Amplex Red as substrate assessed as formation of resorufin measured every 20 secs by spectrophotometric analysis
[26] = molecular target: T2, Myeloperoxidase; experiment: as §6
[27] = Retention time of the compound by LC-MS/MS analysis in presence of human MPO/H2O2/Cl-/excess GSH; format: physicochemical

Compound: COc1ccc(-c2cc(=O)nc3n2CCO3)c(OC)c1
- Retention_time [1]: 14.99 min

Compound: CCCc1cc(=O)[nH]c(=S)[nH]1 [PROPYLTHIOURACIL]
- inhibition [2]: Active
- inhibition [3]: inactive
- IC50 [4]: 5.7 µM
- IC50 [5]: 2.81 µM
- inhibition [6]: tde

Compound: COc1ccc(-c2cc(=O)[nH]c(=S)n2CC(=O)NCCN)c(OC)c1
- half-life [7]: 155 min
- Tmax [8]: 45 min
- bioavailability [9]: 3%
- Vd [10]: 0.86 L/kg
- fraction unbound [11]: 0.9
- log(ratio) [12]: 4.03
- Papp [13]: 1.5 ×10⁻⁶ cm/s
- CLH(app) [14]: < 8 µL/min/mg
- clearance [15]: 4.1 mL/min/kg
- clearance [16]: 38.6 mL/min/kg
- Vd [17]: 0.59 L/kg
- CLH(app) [18]: < 6 µL/min
- bioavailability [19]: 8%
- half-life [20]: 48.6 min
- logD [21]: -1.4
- log(ratio) [22]: < 0.5
- Tmax [23]: 60 min

Compound: CCCc1cc(=O)nc(S(=O)(=O)O)[nH]1
- Drug metabolism [24]: metabolite_detected

Compound: COc1ccc(-c2cc(=O)[nH]c(=S)n2CCOC(C)C)c(OC)c1
- pKinact [25]: 2.43
- Ki [26]: 0.501 µM
- log(ratio) [12]: 3.87
- Papp [13]: 26 ×10⁻⁶ cm/s
- CLH(app) [14]: 11 µL/min/mg
- IC50 [4]: 11 µM
- logD [21]: 2.6
- Retention_time [27]: 25.4 min
- log(ratio) [22]: < 0.5

Compound: CCCc1cc(=O)nc(SSc2nc(=O)cc(CCC)[nH]2)[nH]1
- Drug metabolism [24]: metabolite_detected

Compound: COc1ccc(-c2cc(=O)nc(SC[C@H](NC(=O)CC[C@H](N)C(=O)O)C(=O)NCC(=O)O)n2CCOC(C)C)c(OC)c1
- Retention_time [27]: 15.7 min

Compound: COc1ccccc1-c1cc(=O)[nH]c(=S)[nH]1
- log(ratio) [12]: 3.36
- IC50 [4]: 6.2 µM
- logD [21]: 1.3
- log(ratio) [22]: 2.86

Compound: CCCc1cc(=O)nc(S(=O)O)[nH]1
- Drug metabolism [24]: metabolite_detected
